Experimental data from ChEMBL document CHEMBL1138529, “Efficacy, pharmacokinetics, and metabolism of tetrahydroquinoline inhibitors of Plasmodium falciparum protein farnesyltransferase” (Antimicrob Agents Chemother, 2007).

How the values were obtained:
[1] = Permeability from apical to basolateral side in human Caco-2 cells; type: ADME, cell-based; settings: read-out: permeability
[2] = AUC in Sprague-Dawley rat at 50 mg/kg, po; type: ADME, organism-based; set-up: dose 50 mg/kg, route oral; settings: plasma
In short: (§1)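 Three female BALB/c mice (lines for mice, 8–10 weeks) or three female Sprague-Dawley rats (10–12 weeks) per group; 50 mg/kg oral gavage in 3% EtOH-7% Tween 80-90% normal saline. Plasma sampled at set times (tail bleed in mice, saphenous vein in rats), extracted with acetonitrile plus internal standard, quantified by LC/MS; AUC as mean of three animals.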

[3] = Cmax in Sprague-Dawley rat at 50 mg/kg, po; type: ADME, organism-based; set-up: dose 50 mg/kg, route oral; settings: in vivo
In short: (§2)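 50 mg/kg by oral gavage in 3% EtOH-7% Tween 80-90% normal saline to groups of three females (BALB/c mice, 8–10 weeks, tail bleed; Sprague-Dawley rats, 10–12 weeks, saphenous vein). Plasma extracted with acetonitrile/internal standard, LC/MS; means of three animals. Oral elimination half-life depends on absorption rate as well as elimination.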

[4] = Inhibition of Plasmodium falciparum protein farnesyltransferase by SPA method
Plasmodium falciparum [5] = test: Antiplasmodial activity against Plasmodium falciparum by [3H]hypoxanthine uptake; type: functional; settings: read-out: ED50 (the source's name)
In short: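 Asynchronous P. falciparum (3D7 or K1) in RPMI 1640 with 20% heat-inactivated human A+ plasma, 0.5% parasitemia and 0.5% hematocrit; compound serially diluted, top final 5 μM, 48 h at 37°C under 5% CO2/5% O2/90% N2, then [8-3H]hypoxanthine 0.3 μCi added for 24 h.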

Mus musculus [6] = test: Toxicity in BALB/c mouse at 50 mg/kg, po; type: organism-based; set-up: dose 50 mg/kg, route oral; settings: in vivo
Rattus norvegicus = test: Toxicity in Sprague-Dawley rat at 50 mg/kg, po; type: organism-based; set-up: dose 50 mg/kg, route oral; settings: in vivo
In short: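 Female Sprague-Dawley rats, 10-12 weeks, three per group. 50 mg/kg oral gavage in 3% EtOH-7% Tween 80-90% normal saline. Saphenous vein plasma sampled over time, and animals observed for adverse reactions.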

[7] = Permeability from basolateral to apical side in human Caco-2 cells; type: ADME, cell-based; settings: read-out: permeability
In short: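 Caco-2 clone TC7 grown on laminin-coated porous inserts and used 19-21 days after seeding; integrity checked by TEER and [3H]mannitol flux. Monolayers equilibrated 30 min at 37°C in HBSS/5 mM HEPES pH 7.4. Compound at 50 μM final added to basolateral donor side. Apical receiver sampled at 60 min, 37°C with shaking; LC/MS; Papp calculated from 60-min concentrations.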

Mus musculus [8] = test: Plasma concentration in BALB/c mouse at 50 mg/kg, po; type: ADME, organism-based; set-up: dose 50 mg/kg, route oral; settings: in vivo
In short: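 Female BALB/c mice, 8-10 weeks, three per group. Single 50 mg/kg oral gavage in 3% EtOH-7% Tween 80-90% normal saline. Plasma collected by tail bleed at set times, frozen at −20°C, acetonitrile-extracted with internal standard, quantified by LC/MS.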

[9] = Metabolic stability in mouse liver microsomes; type: ADME, Microsome
In short: (§3)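 Pooled female liver microsomes at 0.5 mg/ml in 0.1 M potassium phosphate pH 7.4, 3 mM MgCl2, 1 mM EDTA, with NADPH regenerating system (1 mM NADP+, 5 mM glucose-6-phosphate, 1 U/ml G6PDH). Preincubated 10 min at 37°C, then compound added to 1 μM final. Time points quenched with 3 volumes acetonitrile plus internal standard; parent quantified by LC/MS; half-life reported.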

[10] = AUC in BALB/c mouse at 50 mg/kg, po; type: ADME, organism-based; set-up: dose 50 mg/kg, route oral; settings: plasma; in short: as §1
[11] = Cmax in BALB/c mouse at 50 mg/kg, po; type: ADME, organism-based; set-up: dose 50 mg/kg, route oral; settings: in vivo; in short: as §2
[12] = Elimination half life in BALB/c mouse at 50 mg/kg, po; type: ADME, organism-based; set-up: dose 50 mg/kg, route oral; settings: in vivo, read-out: beta t1/2; in short: as §2
[13] = Metabolic stability in rat liver microsomes; type: ADME, Microsome; in short: as §3
[14] = Elimination half life in Sprague-Dawley rat at 50 mg/kg, po; type: ADME, organism-based; set-up: dose 50 mg/kg, route oral; settings: in vivo, read-out: beta t1/2; in short: as §2
Plasmodium falciparum [15] = test: Antiplasmodial activity against chloroquine-sensitive Plasmodium falciparum 3D7 by [3H]hypoxanthine uptake; type: functional; settings: read-out: ED50 (the source's name)
In short: (§4)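 Asynchronous cultures at 0.5% parasitemia and 0.5% hematocrit in RPMI 1640 with 20% heat-inactivated human A+ plasma, exposed to serially diluted inhibitor (top final 5 μM, from DMSO stock) under 5% CO2/5% O2/90% N2 at 37°C for 48 h. [3H]hypoxanthine was then added for 24 h and harvested counts were background-subtracted against DMSO-only controls. ED50 came from linear regression, as the mean of duplicates.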

Plasmodium falciparum [16] = test: Antiplasmodial activity against chloroquine-resistant Plasmodium falciparum K1 by [3H]hypoxanthine uptake; type: functional; settings: read-out: ED50 (the source's name); in short: as §4

Papp A→B [1]	AUC [2]	Cmax [3]	Papp B→A [7]	concentration (Mus musculus [8])	half-life [9]	AUC [10]	Cmax [11]	half-life [12]	half-life [14]	Structure (SMILES)	IC50 [4]	EC50 (Plasmodium falciparum [5])	Activity (Mus musculus [6])	Activity (Rattus norvegicus)	half-life [13]	EC50 (Plasmodium falciparum [15])	EC50 (Plasmodium falciparum [16])
0.7 ×10⁻⁶ cm/s	5.42 µM·h	3.4 µM	72.5 ×10⁻⁶ cm/s	3.9 µM	3.4 min	4.55 µM·h	3.9 µM	30 min	26 min	Cn1cnc(S(=O)(=O)N(Cc2ccc(C(F)(F)F)o2)C2Cc3cc(C#N)ccc3N(Cc3cncn3C)C2)c1 (stereo not drawn)	–	–	Non-toxic	Non-toxic	16 min	–	–
12.4 ×10⁻⁶ cm/s	11.6 µM·h	5.4 µM	45.5 ×10⁻⁶ cm/s	13.6 µM	4.9 min	15.9 µM·h	13.5 µM	40 min	62 min	Cn1cncc1CN1CC(N(CCn2cccc2)S(=O)(=O)c2ccccn2)Cc2cc(C#N)ccc21 (stereo not drawn)	–	–	Non-toxic	Non-toxic	10.4 min	–	–

The next lines start with the molecule.

Structure (SMILES)	Papp A→B [1]	AUC [2]	Cmax [3]	Papp B→A [7]	concentration (Mus musculus [8])	half-life [9]	AUC [10]	Cmax [11]	half-life [12]	half-life [14]	IC50 [4]	EC50 (Plasmodium falciparum [5])	Activity (Mus musculus [6])	Activity (Rattus norvegicus)	half-life [13]	EC50 (Plasmodium falciparum [15])	EC50 (Plasmodium falciparum [16])
CC(C)OC(=O)N1CCC(CN(C2Cc3cc(C#N)ccc3N(Cc3cncn3C)C2)S(=O)(=O)c2ccccn2)CC1 (stereo not drawn)	1 ×10⁻⁶ cm/s	10.9 µM·h	4.5 µM	–	–	–	–	–	–	–	0.5 nM	16 nM	Non-toxic	Non-toxic	–	–	–
CC(C)COC(=O)N1CCC(CN(C2Cc3cc(C#N)ccc3N(Cc3cncn3C)C2)S(=O)(=O)c2ccccn2)CC1 (stereo not drawn)	–	33.8 µM·h	8.4 µM	–	–	5.1 min	4.67 µM·h	5.4 µM	26 min	62 min	0.7 nM	62 nM	–	–	18 min	62 nM	62 nM
CCOC(=O)N1CCC(CN(C2Cc3cc(C#N)ccc3N(Cc3cncn3C)C2)S(=O)(=O)c2ccccn2)CC1 (stereo not drawn)	2.6 ×10⁻⁶ cm/s	–	–	–	–	–	–	–	–	–	0.6 nM	55 nM	Non-toxic	Non-toxic	12 min	55 nM	40 nM
